Where a SMILES comes first, the peptide text is derived from it. Bridges are numbered along the chain shown (N, C = ends). The star is where a group is joined. DOTA = O=C(O)CN1CCN(CC(=O)O)CCN(CC(=O)*)CCN(CC(=O)O)CC1
Key:
in vivo = settings: female, athymic nude, mouse, 7.4 MBq, total radioactivity
[1] = tested on: U87MG human glioblastoma cells; experiment: Cell efflux; type: cell-based; settings: after 2 h efflux incubation
Method in brief: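 Cells seeded at 2.5×10^5/well 24 h ahead, then loaded with 370 kBq/well radiotracer for 2 h at 37°C to allow internalization. After two PBS washes, cells were kept in culture medium for 15, 30, 60 and 120 min, washed three times with PBS and detached with 0.25% trypsin/0.02% EDTA. Cell-bound activity was gamma counted and expressed as % of added dose after decay correction. Two experiments, triplicate wells.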

Probe stability in PBS = type: physicochemical; settings: PBS pH 7.4, 37°C, 3.7 MBq in 0.5 mL, HPLC
Method in brief: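 Radiolabeled peptide (3.7 MBq) was added to 0.5 mL PBS and held at 37°C for 1, 6 and 24 h. At each time an aliquot was taken and radiochemical purity was measured by radio-HPLC on a C18 reversed-phase column, with UV at 214/254 nm. Results are given as % intact tracer.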

[2] = type: physicochemical; settings: pH 7.4

NCCCC[C@@H]1NC(=O)[C@@H]2CCCN2C(=O)[C@H](CC(N)=O)NC(=O)[C@H](CO)NC(=O)[C@H](CC(N)=O)NC(=O)CNC(=O)[C@@H](NC(=O)CN2CCN(CC(=O)O)CCN(CC(=O)O)CCN(CC(=O)O)CC2)CSSC[C@@H](C(N)=O)NC(=O)[C@H](CO)NC1=O [^64Cu-DOTA-GX1, metal not drawn] ({DOTA}-CGNSNPKSC-NH2; disulfide 1-9; N-terminus and C-terminus assumed)
tissue uptake at 24 h (in vivo; U87MG tumor uptake (biodistribution)): 6.46 ± 0.29 %ID/g
tissue uptake at 24 h (in vivo; liver uptake (biodistribution)): 5.03 ± 0.14 %ID/g
radioactivity still associated with the cells [1]: 76%
percentage of intact tracer in PBS (Probe stability in PBS; 6 h incubation): more than 95%
percentage of intact tracer in PBS (Probe stability in PBS; 24 h incubation): more than 91%
octanol/water partition coefficient (log P) [2]: −2.42±0.003
